In paper PMC5378272 (Cancer Science, 2017):

Assays:
[1] = system: human blood‐derived monocytes; conditions: M‐CSF 100 ng/mL, 6 days, 0.3 μM
[2] = molecular target: CSF‐1R (Homo sapiens, UniProt P07333); assay type: cell-based; conditions: CSF‐1R‐transfected 293A cells, M‐CSF 100 ng/mL, western blot
In short: (§1)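 Cells (1.5 × 10⁶) were seeded for 24 h, then serum-starved overnight. They were pretreated 1 h with test compound and stimulated with 100 ng/mL ligand for 15 min: rhM‐CSF for CSF‐1R‐transfected 293A (DMEM, 10% FBS) and VEGF165 for HUVEC. Whole-cell lysates were immunoblotted for phospho-CSF1R or phospho-VEGFR2, with total receptor and β‐actin as internal controls.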

[3] = system: Aurora B; assay: Western blotting of p‐H3; assay type: cell-based, human; conditions: Molt‐4 cells, 24 h, western blot, concentrations up to 6 μM
[4] = system: HCT‐8; assay: Tumor xenograft model; assay type: in vivo, BALB/c athymic mice; conditions: HCT‐8 xenograft, oral once daily
In short: (§2)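 Subjects were 6-week-old female BALB/c athymic mice. Tumour cells in 200 μL serum-free medium were implanted s.c. At 100–150 mm³, mice were randomised (n = 8/group) and dosed by oral gavage once daily with test compound in 0.5% CMC‐Na, sunitinib or vehicle. Doses were 2.5–20 mg/kg for HCT‐8 and SMMC‐7721, and 5–40 mg/kg for A549. Volumes were measured every 3–4 days over 33 or 43 days. Percent TGI at last treatment was computed versus vehicle.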

[5] = system: A549; assay: Tumor xenograft model; assay type: in vivo, BALB/c athymic mice; conditions: oral once daily, 5 to 40 mg/kg
In short: as §2

[6] = molecular target: c‐RAF (Homo sapiens, UniProt P04049, Y340D/Y341D); assay: Kinase inhibition assay; conditions: Biochemical IC50, cell-free
Chain of c‐RAF (P04049 306-648 Y340D/Y341D limits assumed): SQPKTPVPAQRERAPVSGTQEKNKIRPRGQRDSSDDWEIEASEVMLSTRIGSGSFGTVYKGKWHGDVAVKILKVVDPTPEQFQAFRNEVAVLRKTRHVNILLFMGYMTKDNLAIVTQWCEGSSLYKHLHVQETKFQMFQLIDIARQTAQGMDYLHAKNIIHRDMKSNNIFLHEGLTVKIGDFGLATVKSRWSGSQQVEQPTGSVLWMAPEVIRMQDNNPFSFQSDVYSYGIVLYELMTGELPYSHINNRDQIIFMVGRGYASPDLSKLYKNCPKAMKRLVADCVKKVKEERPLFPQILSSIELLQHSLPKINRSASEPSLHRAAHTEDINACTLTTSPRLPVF

[7] = system: Colo‐320 cells; assay: Growth inhibition of tumor cells; assay type: cell-based; conditions: Homo sapiens, COLO 320, 120 h, read-out: GI50, growth inhibition
[8] = system: SMMC‐7721; assay: Tumor xenograft model; assay type: in vivo, BALB/c athymic mice; conditions: SMMC‐7721 xenograft, oral once daily
In short: as §2

[9] = molecular target: VEGFR2 (Homo sapiens, UniProt P35968); assay: Western blotting of VEGF-stimulated VEGFR2 phosphorylation in HUVEC; assay type: cell-based; conditions: 1 h pre-treatment, VEGF 100 ng/mL 15 min, western blot
Chain of VEGFR2 (P35968 20-1356): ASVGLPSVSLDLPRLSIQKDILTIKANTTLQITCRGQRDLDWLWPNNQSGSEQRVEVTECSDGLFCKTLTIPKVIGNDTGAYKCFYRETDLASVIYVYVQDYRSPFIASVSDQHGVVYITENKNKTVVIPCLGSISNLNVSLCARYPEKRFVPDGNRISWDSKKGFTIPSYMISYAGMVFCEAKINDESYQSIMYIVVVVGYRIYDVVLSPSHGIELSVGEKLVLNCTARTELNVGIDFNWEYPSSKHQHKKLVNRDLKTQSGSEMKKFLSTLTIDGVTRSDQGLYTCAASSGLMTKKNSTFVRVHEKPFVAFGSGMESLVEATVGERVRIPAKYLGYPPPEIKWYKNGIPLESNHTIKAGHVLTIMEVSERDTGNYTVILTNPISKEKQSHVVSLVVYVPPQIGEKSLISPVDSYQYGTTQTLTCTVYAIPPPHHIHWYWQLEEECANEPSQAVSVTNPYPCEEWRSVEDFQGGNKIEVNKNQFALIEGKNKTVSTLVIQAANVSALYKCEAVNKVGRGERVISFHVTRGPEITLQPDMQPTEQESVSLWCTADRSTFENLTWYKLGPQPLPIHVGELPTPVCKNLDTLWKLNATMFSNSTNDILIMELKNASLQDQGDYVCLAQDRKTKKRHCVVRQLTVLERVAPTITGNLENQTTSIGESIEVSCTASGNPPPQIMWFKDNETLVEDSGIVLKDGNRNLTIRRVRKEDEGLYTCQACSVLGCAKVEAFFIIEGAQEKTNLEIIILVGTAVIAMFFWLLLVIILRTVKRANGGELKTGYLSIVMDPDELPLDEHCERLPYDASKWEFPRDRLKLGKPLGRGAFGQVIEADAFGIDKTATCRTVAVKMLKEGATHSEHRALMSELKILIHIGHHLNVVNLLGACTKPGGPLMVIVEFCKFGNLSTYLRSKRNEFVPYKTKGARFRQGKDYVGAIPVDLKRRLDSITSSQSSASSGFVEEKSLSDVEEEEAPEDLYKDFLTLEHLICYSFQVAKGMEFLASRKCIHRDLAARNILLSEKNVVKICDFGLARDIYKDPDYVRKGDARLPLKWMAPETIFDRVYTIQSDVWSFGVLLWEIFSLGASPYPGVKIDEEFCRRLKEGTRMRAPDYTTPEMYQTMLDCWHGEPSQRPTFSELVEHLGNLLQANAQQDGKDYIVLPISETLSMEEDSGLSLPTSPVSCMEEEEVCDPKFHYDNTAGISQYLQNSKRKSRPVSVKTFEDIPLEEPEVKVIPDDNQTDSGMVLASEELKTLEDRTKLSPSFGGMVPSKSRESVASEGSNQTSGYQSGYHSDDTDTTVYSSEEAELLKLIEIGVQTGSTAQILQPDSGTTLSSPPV
In short: as §1

[10] = molecular target: PLK3 (Homo sapiens, UniProt Q9H4B4); assay: Kinase inhibition assay; conditions: Biochemical IC50, cell-free
Chain of PLK3 (Q9H4B4 whole entry): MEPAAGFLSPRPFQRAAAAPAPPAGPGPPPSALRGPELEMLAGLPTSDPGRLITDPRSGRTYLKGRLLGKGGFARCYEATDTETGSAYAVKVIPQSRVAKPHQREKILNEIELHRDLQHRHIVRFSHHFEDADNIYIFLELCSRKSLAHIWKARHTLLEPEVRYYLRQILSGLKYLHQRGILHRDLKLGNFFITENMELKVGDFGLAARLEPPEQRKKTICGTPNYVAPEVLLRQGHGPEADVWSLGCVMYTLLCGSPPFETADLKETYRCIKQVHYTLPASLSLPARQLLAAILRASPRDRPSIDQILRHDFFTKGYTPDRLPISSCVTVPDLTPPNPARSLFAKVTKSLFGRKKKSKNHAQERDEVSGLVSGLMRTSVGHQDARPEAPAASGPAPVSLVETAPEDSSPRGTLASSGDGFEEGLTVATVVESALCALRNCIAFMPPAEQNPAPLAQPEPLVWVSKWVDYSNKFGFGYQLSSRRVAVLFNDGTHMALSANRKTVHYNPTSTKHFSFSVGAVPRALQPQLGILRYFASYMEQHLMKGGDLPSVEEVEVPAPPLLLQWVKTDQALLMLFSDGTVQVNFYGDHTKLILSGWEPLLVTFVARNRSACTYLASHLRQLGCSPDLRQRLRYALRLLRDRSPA

[11] = molecular target: PLK1 (Homo sapiens, UniProt P53350); assay: Kinase inhibition assay; conditions: Biochemical IC50, cell-free
Chain of PLK1 (P53350 whole entry): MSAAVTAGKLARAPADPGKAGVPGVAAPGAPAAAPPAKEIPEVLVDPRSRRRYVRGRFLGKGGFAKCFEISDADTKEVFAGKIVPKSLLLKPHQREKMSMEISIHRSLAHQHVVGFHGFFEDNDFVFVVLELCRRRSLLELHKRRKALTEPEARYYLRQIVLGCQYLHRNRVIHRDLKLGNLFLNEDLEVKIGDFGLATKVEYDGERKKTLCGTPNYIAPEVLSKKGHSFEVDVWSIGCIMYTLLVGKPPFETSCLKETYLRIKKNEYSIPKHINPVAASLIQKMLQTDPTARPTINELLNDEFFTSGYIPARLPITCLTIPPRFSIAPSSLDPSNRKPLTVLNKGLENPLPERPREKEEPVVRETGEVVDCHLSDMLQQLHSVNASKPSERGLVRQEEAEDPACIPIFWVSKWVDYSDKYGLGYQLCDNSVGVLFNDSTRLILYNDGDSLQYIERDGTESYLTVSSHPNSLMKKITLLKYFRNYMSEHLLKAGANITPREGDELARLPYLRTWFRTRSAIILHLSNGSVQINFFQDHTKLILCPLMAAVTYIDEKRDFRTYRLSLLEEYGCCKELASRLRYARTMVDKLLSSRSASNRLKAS

[12] = system: MGC‐803; assay: Tumor xenograft model; assay type: in vivo, BALB/c athymic mice; conditions: MGC‐803 xenograft; for tumor growth: oral once daily
[13] = system: HUVEC; assay: Tube formation assay; assay type: cell-based, human; conditions: HUVEC on Matrigel, 1.5 or 5 μM, 24 h, vs control
In short: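 HUVEC were maintained in endothelial cell medium with 5% FBS, heparin (50 μg/mL) and ECGS (50 μg/mL). Matrigel was polymerised 45 min at 37°C. 4 × 10⁴ cells in complete medium were seeded onto it with vehicle or test compound and incubated 24 h. Networks were imaged by light microscopy and scored as mean loops per field and total branch length (pixels). Results are mean ± SD of five experiments; t-test versus vehicle.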

[14] = system: COLO‐320 tumor; assay: COLO‐320 xenograft in SCID mice, tumor tissue analysis; assay type: in vivo; conditions: oral 2.5 or 20 mg/kg/day, 12 days
In short: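 COLO-320 cells implanted s.c. in SCID mice; established tumors dosed orally once daily for 12 days at 2.5 or 20 mg/kg/day, with compound suspended in 0.5% (w/v) CMC-Na. Half of each tumor went to histone extraction and western blot for p-H3 (Ser10) vs total H3, with normal colon as comparator. The other half was formalin-fixed and paraffin-embedded for IHC (CD34, p-H3 Ser10, Ki67).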

[15] = system: Molt‐4 cells; assay: Cell cycle analysis by flow cytometry; assay type: cell-based, human; conditions: Molt‐4, 3 μM, 24 h; control group 14.9%
[16] = system: Molt‐4 cells; assay: Growth inhibition of tumor cells; assay type: cell-based; conditions: Homo sapiens, MOLT-4, 120 h, read-out: GI50, growth inhibition
[17] = system: 4T1 breast cancer cells; assay: 4T1 breast cancer model in BALB/c mice, tumor tissue immunohistochemistry; assay type: in vivo
[18] = molecular target: T1, DDR2 (Homo sapiens, UniProt Q16832); assay: Kinase inhibition assay; conditions: Biochemical IC50, cell-free
T1 sequence (Q16832 22-855): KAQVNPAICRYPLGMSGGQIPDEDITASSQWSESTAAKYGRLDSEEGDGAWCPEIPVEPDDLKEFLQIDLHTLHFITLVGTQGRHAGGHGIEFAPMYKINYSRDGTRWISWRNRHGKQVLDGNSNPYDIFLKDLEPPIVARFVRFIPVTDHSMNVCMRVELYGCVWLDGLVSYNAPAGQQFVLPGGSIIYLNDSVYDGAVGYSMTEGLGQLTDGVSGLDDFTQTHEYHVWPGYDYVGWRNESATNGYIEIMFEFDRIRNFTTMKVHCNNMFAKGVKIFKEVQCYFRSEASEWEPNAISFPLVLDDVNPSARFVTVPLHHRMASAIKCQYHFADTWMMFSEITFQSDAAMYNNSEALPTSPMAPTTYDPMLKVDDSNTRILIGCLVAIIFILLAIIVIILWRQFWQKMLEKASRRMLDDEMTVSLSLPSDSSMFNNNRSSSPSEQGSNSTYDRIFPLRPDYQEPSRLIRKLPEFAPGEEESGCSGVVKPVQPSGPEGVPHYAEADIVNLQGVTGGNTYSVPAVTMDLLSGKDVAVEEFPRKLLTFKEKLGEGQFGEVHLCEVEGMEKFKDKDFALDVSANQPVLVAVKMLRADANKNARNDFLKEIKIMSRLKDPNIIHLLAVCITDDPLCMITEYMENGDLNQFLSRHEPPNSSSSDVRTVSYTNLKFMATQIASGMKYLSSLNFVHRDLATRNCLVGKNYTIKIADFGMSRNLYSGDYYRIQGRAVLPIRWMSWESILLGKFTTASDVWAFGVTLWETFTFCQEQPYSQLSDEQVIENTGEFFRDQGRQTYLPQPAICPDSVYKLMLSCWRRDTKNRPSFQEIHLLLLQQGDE

[19] = immunohistochemistry, vs vehicle

Chain of CSF‐1R (P07333 20-972): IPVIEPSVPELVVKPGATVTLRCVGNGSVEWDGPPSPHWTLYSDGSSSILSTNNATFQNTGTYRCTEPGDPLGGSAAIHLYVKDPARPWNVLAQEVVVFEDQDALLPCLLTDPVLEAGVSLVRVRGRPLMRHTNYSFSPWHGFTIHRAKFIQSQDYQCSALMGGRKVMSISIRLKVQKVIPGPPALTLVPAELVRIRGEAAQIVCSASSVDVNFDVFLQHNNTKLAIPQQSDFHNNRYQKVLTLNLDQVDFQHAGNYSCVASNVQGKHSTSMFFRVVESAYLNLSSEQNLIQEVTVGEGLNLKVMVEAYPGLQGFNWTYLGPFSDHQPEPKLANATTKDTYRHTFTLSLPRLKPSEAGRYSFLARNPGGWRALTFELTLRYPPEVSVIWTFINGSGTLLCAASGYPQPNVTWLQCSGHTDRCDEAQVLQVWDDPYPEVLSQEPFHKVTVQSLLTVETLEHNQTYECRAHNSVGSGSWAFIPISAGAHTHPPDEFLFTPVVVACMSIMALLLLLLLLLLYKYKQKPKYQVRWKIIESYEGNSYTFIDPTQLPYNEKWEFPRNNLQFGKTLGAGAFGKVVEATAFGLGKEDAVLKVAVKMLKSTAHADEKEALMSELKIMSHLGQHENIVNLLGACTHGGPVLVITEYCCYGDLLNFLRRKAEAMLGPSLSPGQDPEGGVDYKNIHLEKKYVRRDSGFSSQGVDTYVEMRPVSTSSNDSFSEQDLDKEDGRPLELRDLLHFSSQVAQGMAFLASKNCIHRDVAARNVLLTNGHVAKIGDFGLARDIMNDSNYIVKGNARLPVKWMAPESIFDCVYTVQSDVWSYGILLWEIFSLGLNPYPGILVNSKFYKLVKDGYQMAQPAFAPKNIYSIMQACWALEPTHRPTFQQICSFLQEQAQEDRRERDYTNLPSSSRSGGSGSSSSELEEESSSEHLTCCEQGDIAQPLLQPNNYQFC

`COc1ccc2c(Oc3ccc4c(C(=O)Nc5ccccc5N)cccc4c3)ccnc2c1` [CS2164, N‐(2‐aminophenyl)‐6‐[(7‐methoxy‐4‐quinolinyl)oxy]‐1‐naphthalenecarboxamide] was tested, and the “M‐CSF induced differentiation and proliferation of monocytes” value [1] was “almost complete inhibition”, the “CSF‐1R phosphorylation induced by M‐CSF” value [2] was “concentration‐dependent inhibition” and the “level of p‐H3 (Ser10‐phosphorylated histone 3)” value [3] was “substantial reduction”. The “50% tumor growth inhibition (TGI50) dose” value [4] was 2.5 mg/kg, the TGI50 dose [5] was “around 5 mg/kg” and the IC50 [6] was 0.1 to 0.5 µM. For the same compound, the GI50 [7] was 0.84 µM, the “50% tumor growth inhibition (TGI50) dose” value [8] was 2.5 mg/kg and the “ligand‐stimulated VEGFR2 tyrosine phosphorylation” value [9] was “concentration‐dependent inhibition”. For the same compound, the IC50 [10] was 0.1 to 0.5 µM, the IC50 [11] was 0.1 to 0.5 µM and the “efficacy compared with sunitinib at 40 mg/kg” value ([12]; CS2164 at 5 mg/kg oral daily) was “comparable”. For the same compound, the tumor growth ([12]; 1 mg/kg) was “started to demonstrate tumor growth inhibition”, the tumor growth ([12]; 5 mg/kg) was “near complete inhibition” and the “number of loops of tubular network structures” value [13] was “significant reductions”. The “total branch lengths of tubular network structures” value [13] was “significant reductions”, the “vascularization in tumor tissues” value [14] was “decreased vascularization” and the “CD34 staining in tumor tissues” value ([14]; immunohistochemistry) was “remarkably reduced”. The “tissue Ki67 staining” value [14, 19] was “substantial dose‐dependent decrease”, the “tissue p‐H3 staining” value [14, 19] was “substantial dose‐dependent decrease” and the “p‐H3 levels in tumor tissue by western blotting” value ([14]; only tumor tissue, not normal colonic tissue) was “reduced p‐H3 levels”. The “cells in G2/M phase (of cell cycle phases)” value (“cells in G2/M phase” below) [15] was 59.5%, the GI50 [16] was 2.14 µM and the “tissue CD11b^+ macrophage infiltration” value ([17]; oral 20 mg/kg daily, day 12, immunohistochemistry) was “decreased”. For the same compound, the “CSF‐1R^+ cells in tumor tissue” value ([17]; oral 2.5 or 20 mg/kg/day, 12 days, immunohistochemistry) was “dramatic reduction” and the IC50 [18] was 0.1 to 0.5 µM.

In the case of `CNC(=O)c1cc(Oc2ccc(NC(=O)Nc3ccc(Cl)c(C(F)(F)F)c3)cc2)ccn1` [sorafenib], the “cells in G2/M phase” value [15] is reported as 13.3%.

For `CCN(CC)CCNC(=O)c1c(C)[nH]c(/C=C2\C(=O)Nc3ccc(F)cc32)c1C` [sunitinib, reference compound], the “level of p‐H3 (Ser10‐phosphorylated histone 3)” value [3] was “little inhibitory activity” and the “cells in G2/M phase” value [15] was 20.4%.
